Reference: ChEMBL document CHEMBL2086384, “Chiral cyclohexane 1,3-diones as inhibitors of mutant SOD1-dependent protein aggregation for the treatment of ALS” (ACS Med Chem Lett, 2012)
The source made the active and inactive calls. The rule behind the calls is not given here.

Experiments:
[1] = Inhibition of SOD1 G93A mutant-induced protein aggregation in MG132-treated rat PC12 cells assessed as decrease in cell death incubated for 24 hrs prior to MG132 treatment measured after 48 hrs by Calcein-AM staining method; assay type: cell-based; settings: PC-12
Cerebral cortex neuron [2] = assay: Inhibition of SOD1 G93A mutant-induced protein aggregation in MG132-treated rat primary cortical neurons assessed as decrease in cell death up to 100 uM incubated for 24 hrs prior to MG132 treatment measured after 48 hrs by Calcein-AM staining method; assay type: cell-based
Cerebral cortex neuron [3] = assay: Inhibition of SOD1 G93A mutant-induced protein aggregation in MG132-treated rat primary cortical neurons assessed as decrease in cell death at 3 uM incubated for 24 hrs prior to MG132 treatment measured after 48 hrs by Calcein-AM staining method; assay type: cell-based
[4] = Aqueous solubility of the compound in DMSO after 1 hr by spectrophotometry; assay type: physicochemical
Summary of the method: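 Aqueous solubility: DMSO stock diluted into PBS to a final 1% DMSO. The limit was taken as the highest concentration showing no precipitation.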

[5] = Half life in plasma; assay type: ADME, cell-free
Liver [6] = assay: Half life in mouse liver microsomes at 1 uM after 1 hr in presence of NADPH; assay type: ADME, Microsome
Summary of the method: (§1)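 Human or mouse liver microsomes; test compound at 1 μM, incubated at 37 °C for 1 h with and without NADPH. Intrinsic clearance given in mL/min/kg and half-life in min.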

[7] = Intrinsic clearance in human liver microsomes at 1 uM after 1 hr in absence of NADPH; assay type: ADME, Microsome; settings: read-out: CLH; summary of the method: as §1
Liver microsomes [8] = assay: Half life in human liver microsomes at 1 uM after 1 hr in absence of NADPH; assay type: ADME, Microsome; summary of the method: as §1
Liver [9] = assay: Half life in mouse liver microsomes at 1 uM after 1 hr in absence of NADPH; assay type: ADME, Microsome; summary of the method: as §1
Liver microsomes [10] = assay: Drug metabolism in rat liver microsomes at 10 uM after 1 hr by LC-PDA-MS/MS analysis; assay type: ADME, Microsome
[11] = Apparent permeability of the compound from apical to basal side of human Caco2 cells at 50 uM after 2 hrs; assay type: ADME, cell-based; settings: Caco-2
[12] = Apparent permeability of the compound from basal to apical side of human Caco2 cells at 50 uM after 2 hrs; assay type: ADME, cell-based; settings: Caco-2
Caco-2 = assay: Efflux ratio of apparent permeability from basal to apical to apical to basal side of human Caco2 cells at 50 uM after 2 hrs; assay type: ADME, cell-based; settings: caco-2, 2 h
[13] = Drug uptake in blood at 500 mg/kg, ip at 12 hrs; assay type: ADME, organism-based; parameters: dose 500 mg/kg, route intraperitoneal; settings: read-out: Drug uptake
Summary of the method: (§2)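 Single i.p. dose of 500 mg/kg in mice. Blood and brain levels were sampled over time to find the maximum level and Tmax.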

[14] = Half life in blood at 500 mg/kg, ip; assay type: ADME, organism-based; parameters: dose 500 mg/kg, route intraperitoneal
Summary of the method: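 Compound given i.p. at 500 mg/kg. Concentrations were measured in blood, with brain levels sampled in the same study. The half-life was taken from the blood time course.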

[15] = Drug uptake in brain at 500 mg/kg, ip; assay type: ADME, organism-based; parameters: dose 500 mg/kg, route intraperitoneal; settings: in vivo, read-out: Drug uptake; summary of the method: as §2
[16] = Tmax in brain at 500 mg/kg, ip; assay type: ADME, organism-based; parameters: dose 500 mg/kg, route intraperitoneal
Summary of the method: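 Compound given as a single intraperitoneal dose of 500 mg/kg. Levels were followed over time in both blood and brain. Tmax is the time at which the brain concentration peaked.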

[17] = Toxicity in mouse administered BID; assay type: organism-based; settings: in vivo
Summary of the method: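 Tolerable dose range found in wild-type mice by escalating the dose given b.i.d.; maximum tolerated dose taken as the read-out.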

Mus musculus [18] = assay: Increase in life span of transgenic mouse expressing human SOD1 G93A mutant at 20 mg/kg administered QD until death relative to untreated-control; assay type: functional
Summary of the method: (§3)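 Transgenic mice expressing human G93A mutant SOD1, cohorts matched for age (±3 days) and "f" generation, drawn from multiple litters. Dosed 10, 20 or 30 mg/kg once daily from 6 weeks of age until end of life; untreated G93A mice served as controls. Survival read out by Kaplan-Meier plot and reported as mean ± value in days, with p values.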

Mus musculus [19] = assay: Increase in life span of transgenic mouse expressing human SOD1 G93A mutant assessed as survival at 10 mg/kg administered QD until death (reference value: 125.7+/-4.3 days); assay type: functional; summary of the method: as §3
Mus musculus [20] = assay: Increase in life span of transgenic mouse expressing human SOD1 G93A mutant assessed as survival at 30 mg/kg administered QD until death (reference value: 125.7+/-4.3 days); assay type: functional; summary of the method: as §3
Liver microsomes [21] = assay: Half life in human liver microsomes at 1 uM after 1 hr in presence of NADPH; assay type: ADME, Microsome; summary of the method: as §1
Cerebral cortex neuron [22] = assay: Inhibition of SOD1 G93A mutant-induced protein aggregation in MG132-treated rat primary cortical neurons assessed as decrease in cell death at 10 uM incubated for 24 hrs prior to MG132 treatment measured after 48 hrs by Calcein-AM staining method; assay type: cell-based
Mus musculus [23] = assay: Increase in life span of transgenic mouse expressing human SOD1 G93A mutant at 22 mg/kg; assay type: functional

## C[C@H](Oc1cc(C(F)(F)F)cc(C(F)(F)F)c1)C1CC(=O)CC(=O)C1
[1]
  EC50: 300 nM
Cerebral cortex neuron [2]
  inhibition: Active
Cerebral cortex neuron [3]
  inhibition: > 90%
[4]
  solubility: >= 100 uM
[5]
  t1/2: > 1 h
Liver [6]
  t1/2: 0.867 h
[7]
  CLint scaled at 1 µM: 10 mL/min/kg
Liver microsomes [8]
  t1/2: > 3 h
Liver [9]
  t1/2: 0.867 h
Liver microsomes [10]
  Drug metabolism: Active
[11]
  Papp A→B at 2 h, 50 µM: 24.1 ×10⁻⁶ cm/s
[12]
  Papp B→A at 2 h, 50 µM: 1.5 ×10⁻⁶ cm/s
Caco-2
  Ratio: 0.1
[13]
  concentration at 12 h: 245 µM
[14]
  half-life: 12 h
[15]
  concentration: 8.3 µM
[16]
  Tmax: 12 h
[17]
  MTD: 1280 mg/kg
Mus musculus [18]
  survival at 20 mg/kg: 13%
Mus musculus [19]
  Survival: 139.2 days
Mus musculus [20]
  Survival: 127.9 days

## O=C1CC(=O)CC([C@@H]2C[C@H]2c2cc(C(F)(F)F)cc(C(F)(F)F)c2)C1
[1]
  EC50: 800 nM
Cerebral cortex neuron [2]
  inhibition: Active
[4]
  solubility: >= 100 uM
[5]
  t1/2: 1.18 h
Liver microsomes [21]
  t1/2: 0.817 h
Liver [6]
  t1/2: 0.467 h
[7]
  CLint scaled at 1 µM: 12 mL/min/kg
Liver microsomes [8]
  t1/2: > 3 h
Liver [9]
  t1/2: 0.617 h
[11]
  Papp A→B at 2 h, 50 µM: 21.7 ×10⁻⁶ cm/s
[12]
  Papp B→A at 2 h, 50 µM: 1.1 ×10⁻⁶ cm/s
Caco-2
  Ratio: 0.1

## O=C1CC(=O)CC(c2cc(C(F)(F)F)cc(C(F)(F)F)c2)C1
[1]
  EC50: 700 nM
Cerebral cortex neuron [2]
  inhibition: inactive

## O=c1cc(COc2cc(Cl)cc(Cl)c2)[nH][nH]1
Cerebral cortex neuron [22]
  inhibition: Active

## CC(Oc1cc(C(F)(F)F)cc(C(F)(F)F)c1)C1CC(=O)CC(=O)C1 (racemic)
[1]
  EC50: 700 nM
Cerebral cortex neuron [2]
  inhibition: Active

## C[C@@H](Oc1cc(C(F)(F)F)cc(C(F)(F)F)c1)C1CC(=O)CC(=O)C1
[1]
  EC50: 1300 nM
Cerebral cortex neuron [2]
  inhibition: Active

## O=C1CC(=O)CC(C2CC2c2cc(C(F)(F)F)cc(C(F)(F)F)c2)C1 (racemic)
[1]
  EC50: 1000 nM
Cerebral cortex neuron [2]
  inhibition: Active

## Nc1nc2ccc(OC(F)(F)F)cc2s1 [RILUZOLE]
Mus musculus [23]
  survival at 22 mg/kg: 10%

## O=C1CC(=O)CC([C@H]2C[C@@H]2c2cc(C(F)(F)F)cc(C(F)(F)F)c2)C1
[1]
  EC50: 1390 nM
Cerebral cortex neuron [2]
  inhibition: Active
